The source of these data is ChEMBL document CHEMBL1141659, “Synthesis, properties, and perspectives of gem-diphosphono substituted-thiazoles” (2008).

Experiment [1] concerns Rattus norvegicus. Nature of the experiment: Antiresorptive activity in thyroidparathyroidectomized sc dosed rat assessed as inhibition of 1,25-dihydroxyvitamin D3-induced hypercalcemia. The class given is functional. An outline of the steps:
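In vivo bone resorption was driven by 1,25-dihydroxyvitamin D3, which induced hypercalcemia in thyroparathyroidectomized (TPTX) rats. ED50 values for inhibition of resorption were determined following an earlier published method.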

Experiment [2] has as its system Mus musculus. Nature of the experiment: Antiinflammatory activity in delayed type hypersensitivity mouse model assessed as inhibition of granuloma wet weight at 100 mg/kg, sc.
For experiment [3], the system named is Mus musculus. Nature of the experiment: Antiinflammatory activity in delayed type hypersensitivity mouse model assessed as inhibition of granuloma dry weight at 100 mg/kg, sc.

Each structure is given as a SMILES string.

Usually ED50 stands for the dose at which the effect has come halfway, by size or by number of responders. As usually defined, the inhibition in vivo is how much of the control response was suppressed. For the molecule `Cc1ccc(C(C(C#N)c2nc3ccccc3s2)C(P(=O)(O)O)P(=O)(O)O)cc1` (stereo not drawn), the median effective dose (ED50) in experiment [1] was 0.11 mg/kg. The inhibition in vivo at 100 mg/kg in experiment [2] came to 36%; in experiment [3], 38%.

As for `O=[N+]([O-])c1ccc(/C=C(\c2nc3ccccc3s2)C(P(=O)(O)O)P(=O)(O)O)cc1`, the ED50 in experiment [1] was 0.115 mg/kg. The inhibition in vivo at 100 mg/kg is 8% in experiment [2] and 10% in experiment [3].

With `N#CC(c1nc2ccccc2s1)C(c1ccccc1Cl)C(P(=O)(O)O)P(=O)(O)O` (stereo not drawn), the ED50 in experiment [1] is 0.09 mg/kg. In addition, the inhibition in vivo at 100 mg/kg in experiment [2] worked out at 50%; in experiment [3] it was 41%.

`O=C1NC(=S)SC1C(c1ccc([N+](=O)[O-])cc1)C(P(=O)(O)O)P(=O)(O)O` (stereo not drawn): in experiment [1], the median effective dose (ED50) was 0.085 mg/kg. Further, the inhibition in vivo at 100 mg/kg in experiment [2] was 43%; in experiment [3], 46%.

Turning to `NCCC(O)(P(=O)(O)O)P(=O)(O)O` [PAMIDRONIC ACID], the ED50 in experiment [1] is 0.085 mg/kg.

Turning to `O=P(O)(O)C(O)(Cc1cccnc1)P(=O)(O)O` [RISEDRONIC ACID], the inhibition in vivo at 100 mg/kg in experiment [2] came to 48%; in experiment [3] it was 44%.

On to `CN(C)c1ccc(C(C2SC(=S)NC2=O)C(P(=O)(O)O)P(=O)(O)O)cc1` (stereo not drawn), for which the ED50 in experiment [1] was 0.07 mg/kg. Moreover, the inhibition in vivo at 100 mg/kg in experiment [2] turned out to be 52%; in experiment [3], 55%.

For the molecule `O=[N+]([O-])c1ccccc1/C=C(\c1nc2ccccc2s1)C(P(=O)(O)O)P(=O)(O)O`, in experiment [1], the 50% effective dose (ED50) is 0.135 mg/kg. The inhibition in vivo at 100 mg/kg amounted to 8% in experiment [2] and 11% in experiment [3].

`N#CC(c1nc2ccccc2s1)C(c1ccc([N+](=O)[O-])cc1)C(P(=O)(O)O)P(=O)(O)O` (stereo not drawn): in experiment [1], the 50% effective dose (ED50) was 0.095 mg/kg. The inhibition in vivo at 100 mg/kg in experiment [2] is 50%; in experiment [3], 38%.

Turning to `CN(C)c1ccc(C(C(C#N)c2nc3ccccc3s2)C(P(=O)(O)O)P(=O)(O)O)cc1` (stereo not drawn), the ED50 in experiment [1] is 0.08 mg/kg. Besides, the inhibition in vivo at 100 mg/kg in experiment [2] was 53%; in experiment [3], 58%.

Consider `O=C1NC(=S)SC1C(c1ccccc1Cl)C(P(=O)(O)O)P(=O)(O)O` (stereo not drawn), for which the 50% effective dose (ED50) in experiment [1] was 0.08 mg/kg. Further, the figures for the inhibition in vivo at 100 mg/kg in experiment [2] and in experiment [3] were 38% and 44%, respectively.

With `CN(C)c1ccc(/C=C(\c2nc3ccccc3s2)C(P(=O)(O)O)P(=O)(O)O)cc1`, the ED50 in experiment [1] was 0.11 mg/kg. In addition, the inhibition in vivo at 100 mg/kg in experiment [2] is 14%; in experiment [3], 19%.

Regarding `O=P(O)(O)C(/C(=C/c1ccccc1Cl)c1nc2ccccc2s1)P(=O)(O)O`, the median effective dose (ED50) in experiment [1] was 0.105 mg/kg.

For the molecule `O=C1NC(=S)SC1C(c1ccccc1)C(P(=O)(O)O)P(=O)(O)O` (stereo not drawn), the median effective dose (ED50) in experiment [1] was 0.077 mg/kg. The inhibition in vivo at 100 mg/kg in experiment [2] turned out to be 46%; in experiment [3], 39%.

In the case of `Cc1ccc(/C=C(\c2nc3ccccc3s2)C(P(=O)(O)O)P(=O)(O)O)cc1`, the ED50 in experiment [1] was 0.125 mg/kg. Further, the results for the inhibition in vivo at 100 mg/kg in experiment [2] and in experiment [3] were 6% and 13%, respectively.

On to `O=C1NC(=S)SC1C(c1ccccc1[N+](=O)[O-])C(P(=O)(O)O)P(=O)(O)O` (stereo not drawn), for which the 50% effective dose (ED50) in experiment [1] is 0.088 mg/kg. Further, the values for the inhibition in vivo at 100 mg/kg in experiment [2] and in experiment [3] were 42% and 46%, respectively.

Take `O=C1NC(=S)SC1C(c1ccccc1O)C(P(=O)(O)O)P(=O)(O)O` (stereo not drawn): the median effective dose (ED50) in experiment [1] is 0.078 mg/kg. Besides, the inhibition in vivo at 100 mg/kg in experiment [2] is 54%; in experiment [3], 51%.

With `O=P(O)(O)C(/C(=C/c1ccc(Cl)cc1)c1nc2ccccc2s1)P(=O)(O)O`, in experiment [1], the ED50 was 0.118 mg/kg.

In the case of `N#CC(c1nc2ccccc2s1)C(c1ccc(Cl)cc1)C(P(=O)(O)O)P(=O)(O)O` (stereo not drawn), the 50% effective dose (ED50) in experiment [1] is 0.09 mg/kg. Also, the figures for the inhibition in vivo at 100 mg/kg in experiment [2] and in experiment [3] were 52% and 53%, respectively.

Regarding `N#CC(c1nc2ccccc2s1)C(c1ccccc1[N+](=O)[O-])C(P(=O)(O)O)P(=O)(O)O` (stereo not drawn), in experiment [1], the ED50 is 0.105 mg/kg. Further, the inhibition in vivo at 100 mg/kg turned out to be 48% in experiment [2] and 51% in experiment [3].
